# Data from ChEMBL document CHEMBL1157407, “Inhibitors of bacterial multidrug efflux pumps from the resin glycosides of Ipomoea murucoides” (2008).
# Key:
# Type in all cases: functional
# [1] = tested on: Staphylococcus aureus; test: Antimicrobial activity against methicillin-resistant Staphylococcus aureus XU212
# In short: (§1)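 Broth microdilution MIC per NCCLS guidelines, at least in duplicate, in cation-adjusted Mueller-Hinton broth (20 mg/L Ca2+, 10 mg/L Mg2+). Strains grown on nutrient agar first. Inoculum 5×10^5 cfu prepared in 0.9% saline against a McFarland standard. Compounds dissolved in DMSO, 2-fold serial dilutions, final 1–512 µg/mL (DMSO ≤3.125% v/v). MIC taken as lowest concentration with no visible growth.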
# [2] = tested on: Staphylococcus aureus; test: Antimicrobial activity against multidrug-resistant Staphylococcus aureus over expressing NorA MDR efflux pump; in short: as §1
# [3] = tested on: KB; test: Cytotoxicity against human KB cells after 72 hrs; conditions: read-out: ED50 (the source's name)
# In short: (§2)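 Cells grown in RPMI 1640 with 10% fetal bovine serum at 37 °C, 5% CO2, humidified. Log-phase cells treated in triplicate with test samples at 0.16–20 μg/mL for 72 h. Growth read by the NCI sulforhodamine method. ED50 is the dose inhibiting 50% of control growth, estimated from a semilog plot of concentration against percentage of viable cells.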
# [4] = tested on: HEp-2; test: Cytotoxicity against human Hep2 cells after 72 hrs; conditions: HEp-2, 72 h, read-out: ED50 (the source's name); in short: as §2
# [5] = tested on: HeLa; test: Cytotoxicity against human HeLa cells after 72 hrs; conditions: read-out: ED50 (the source's name); in short: as §2
# [6] = tested on: Staphylococcus aureus; test: Antimicrobial activity against epidemic methicillin-resistant Staphylococcus aureus 15 containing mecA gene; in short: as §1
# [7] = tested on: Staphylococcus aureus; test: Antimicrobial activity against Staphylococcus aureus ATCC 25923
# In short: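 Broth microdilution MIC per NCCLS guidelines, at least in duplicate. Inoculum 5×10^5 cfu prepared in 0.9% saline against a McFarland standard. Cation-adjusted Mueller-Hinton broth with 20 mg/L Ca2+ and 10 mg/L Mg2+. Compounds dissolved in DMSO, then 2-fold serial dilutions, final 1–512 μg/mL; DMSO at most 3.125% v/v. MIC is the lowest concentration giving no visible growth.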
compound,measurement,setting,value
CCCCC[C@H]1CCCCCCCCCC(=O)O[C@H]2[C@@H](O)[C@H](O[C@H]3[C@H](O1)O[C@H](C)[C@H](O)[C@@H]3O)O[C@@H](C)[C@@H]2O[C@@H]1O[C@@H](C)[C@H](O[C@@H]2O[C@@H](C)[C@H](OC(=O)[C@@H](C)CC)[C@@H](O)[C@H]2O)[C@@H](O[C@@H]2O[C@H](CO)[C@@H](O)[C@H](O)[C@H]2O)[C@H]1OC(=O)[C@@H](C)CC [MURUCOIDIN V],MIC,[1],256 µg/mL
same,MIC,[2],64 µg/mL
same,EC50,[3],> 20 µg/mL
same,EC50,[4],> 20 µg/mL
same,EC50,[5],13.2 µg/mL
same,MIC,[6],128 µg/mL
same,MIC,[7],> 512 µg/mL
CCCCCCCCCCCC(=O)O[C@H]1[C@H](O[C@@H]2[C@H]3OC(=O)CCCCCCCCC[C@H](CCCCC)O[C@@H]4O[C@H](C)[C@H](O)[C@H](O)[C@H]4O[C@H](O[C@H]2C)[C@@H]3O)O[C@@H](C)[C@H](O[C@@H]2O[C@@H](C)[C@H](OC(=O)[C@@H](C)CC)[C@@H](O)[C@H]2O)[C@H]1O[C@@H]1O[C@H](CO)[C@@H](O)[C@H](O)[C@H]1O [MURUCOIDIN XI],MIC,[1],> 512 µg/mL
same,MIC,[2],> 512 µg/mL
same,EC50,[3],12.1 µg/mL
same,EC50,[4],> 20 µg/mL
same,EC50,[5],> 20 µg/mL
same,MIC,[6],> 512 µg/mL
same,MIC,[7],> 512 µg/mL
CCCCC[C@H]1CCCCCCCCCC(=O)O[C@H]2[C@@H](O)[C@H](O[C@H]3[C@H](O1)O[C@H](C)[C@H](O)[C@@H]3O)O[C@@H](C)[C@@H]2O[C@@H]1O[C@@H](C)[C@H](O[C@@H]2O[C@@H](C)[C@H](OC(=O)[C@@H](C)CC)[C@@H](O)[C@H]2O)[C@@H](O[C@@H]2O[C@@H](C)[C@H](O)[C@@H](O)[C@H]2O)[C@H]1OC(=O)CCCCCC[C@H](O)CCCC [MURUCOIDIN X],MIC,[1],> 512 µg/mL
same,MIC,[2],> 512 µg/mL
same,EC50,[3],15.7 µg/mL
same,EC50,[4],> 20 µg/mL
same,EC50,[5],> 20 µg/mL
same,MIC,[6],> 512 µg/mL
same,MIC,[7],> 512 µg/mL
CCn1cc(C(=O)O)c(=O)c2cc(F)c(N3CCNCC3)cc21 [NORFLOXACIN],MIC,[1],512 µg/mL
same,MIC,[2],32 µg/mL
same,EC50,[4],> 20 µg/mL
same,MIC,[6],256 µg/mL
same,MIC,[7],> 512 µg/mL
C/C=C(\C)C(=O)O[C@H]1[C@H](O)[C@@H](O)[C@H](O[C@@H]2[C@H]3OC(=O)CCCCCCCCC[C@H](CCCCC)O[C@@H]4O[C@H](C)[C@@H](O)[C@H](O)[C@H]4O[C@@H]4O[C@H](CO)[C@@H](OC(=O)[C@H](C)[C@@H](C)O)[C@H](O)[C@H]4O[C@H](O[C@H]2C)[C@@H]3OC(=O)[C@@H](C)CC)O[C@@H]1C [ORIZABIN IX],MIC,[1],256 µg/mL
same,MIC,[2],512 µg/mL
same,EC50,[3],> 20 µg/mL
same,EC50,[4],> 20 µg/mL
same,EC50,[5],> 20 µg/mL
same,MIC,[6],256 µg/mL
same,MIC,[7],> 512 µg/mL
CCCCCCCCCCCC(=O)O[C@H]1[C@H](O[C@@H]2[C@H]3OC(=O)CCCCCCCCC[C@H](CCCCC)O[C@@H]4O[C@H](C)[C@H](O)[C@H](O)[C@H]4O[C@H](O[C@H]2C)[C@@H]3O)O[C@@H](C)[C@H](O[C@@H]2O[C@@H](C)[C@H](OC(=O)[C@@H](C)CC)[C@@H](O)[C@H]2O)[C@H]1O[C@@H]1O[C@@H](C)[C@H](O)[C@@H](O)[C@H]1O [PESCAPREIN III],MIC,[1],> 512 µg/mL
same,MIC,[2],> 512 µg/mL
same,EC50,[3],15.7 µg/mL
same,EC50,[4],4.7 µg/mL
same,EC50,[5],> 20 µg/mL
same,MIC,[6],> 512 µg/mL
same,MIC,[7],> 512 µg/mL
COC(=O)[C@H]1[C@H]2C[C@@H]3c4[nH]c5cc(OC)ccc5c4CCN3C[C@H]2C[C@@H](OC(=O)c2cc(OC)c(OC)c(OC)c2)[C@@H]1OC [RESERPINE],EC50,[4],> 20 µg/mL
CN(C)[C@@H]1C(O)=C(C(N)=O)C(=O)[C@@]2(O)C(O)=C3C(=O)c4c(O)cccc4[C@@](C)(O)[C@H]3C[C@@H]12 [TETRACYCLINE],MIC,[1],512 µg/mL
same,MIC,[2],32 µg/mL
same,MIC,[6],256 µg/mL
same,MIC,[7],> 512 µg/mL
CC[C@]1(O)C[C@@H]2CN(CCc3c([nH]c4ccccc34)[C@@](C(=O)OC)(c3cc4c(cc3OC)N(C)[C@H]3[C@@](O)(C(=O)OC)[C@H](OC(C)=O)[C@]5(CC)C=CCN6CC[C@]43[C@@H]65)C2)C1 [VINBLASTINE],EC50,[3],> 20 µg/mL
same,EC50,[4],> 20 µg/mL
same,EC50,[5],> 20 µg/mL
